The values below come from ChEMBL document CHEMBL1148523, “Synthesis and biological evaluation of novel pyridazinone-based alpha4 integrin receptor antagonists” (J Med Chem, 2006).

For orientation: IC50 means the concentration that inhibits the measured activity by half. Read a low IC50 as greater potency in that assay. By half-life is commonly meant the time needed for the level to fall by half in the phase considered. Higher therefore signals slow loss. A word on the AUC: it is concentration integrated over time. A high value points to more exposure. What is called bioavailability is the share of a dose that reaches the circulation, judged against a reference dose that is usually intravenous. By clearance is commonly meant the rate of elimination divided by the concentration. Read a high clearance as efficient removal. What is called inhibition in vivo is the relative decrease from the control value, in per cent.

The target of one data set is Integrin alpha-4/beta-1 (Homo sapiens, UniProt P05556+P13612). The experiment in a line: Inhibition of binding of alpha4beta1 integrin receptor expressed in human Ramos cells to immobilized VCAM1. It is filed as cell-based.
The target in another data set is T1, Integrin alpha-4/beta-7 (Homo sapiens, UniProt P13612+P26010).
T1 sequence (P13612 whole entry): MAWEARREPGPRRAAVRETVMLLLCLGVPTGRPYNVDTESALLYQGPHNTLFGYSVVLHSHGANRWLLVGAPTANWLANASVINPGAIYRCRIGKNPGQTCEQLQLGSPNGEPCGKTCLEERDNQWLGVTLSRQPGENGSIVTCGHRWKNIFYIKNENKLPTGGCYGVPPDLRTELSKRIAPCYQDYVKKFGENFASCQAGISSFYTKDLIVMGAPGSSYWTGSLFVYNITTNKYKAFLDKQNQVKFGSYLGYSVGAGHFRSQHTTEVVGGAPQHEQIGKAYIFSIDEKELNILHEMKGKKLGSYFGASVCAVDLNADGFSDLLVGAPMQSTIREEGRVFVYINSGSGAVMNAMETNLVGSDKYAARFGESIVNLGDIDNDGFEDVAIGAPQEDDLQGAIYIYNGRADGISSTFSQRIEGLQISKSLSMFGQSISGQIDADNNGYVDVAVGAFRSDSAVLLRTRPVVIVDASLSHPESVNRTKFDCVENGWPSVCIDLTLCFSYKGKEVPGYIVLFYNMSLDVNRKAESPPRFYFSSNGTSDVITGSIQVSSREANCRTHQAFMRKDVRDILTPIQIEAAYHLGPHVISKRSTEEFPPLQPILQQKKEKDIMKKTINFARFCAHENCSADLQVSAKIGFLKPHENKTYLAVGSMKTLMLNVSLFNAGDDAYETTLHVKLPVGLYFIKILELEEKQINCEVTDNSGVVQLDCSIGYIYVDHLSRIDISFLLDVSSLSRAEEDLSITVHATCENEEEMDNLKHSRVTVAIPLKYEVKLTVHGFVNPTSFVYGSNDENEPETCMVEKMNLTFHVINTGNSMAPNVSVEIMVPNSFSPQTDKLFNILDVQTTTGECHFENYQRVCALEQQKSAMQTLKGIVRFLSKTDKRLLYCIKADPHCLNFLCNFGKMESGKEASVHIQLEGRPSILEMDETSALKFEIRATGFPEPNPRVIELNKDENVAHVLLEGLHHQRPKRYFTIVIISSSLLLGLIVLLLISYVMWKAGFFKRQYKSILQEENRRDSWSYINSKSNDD
T1 sequence (P26010 whole entry): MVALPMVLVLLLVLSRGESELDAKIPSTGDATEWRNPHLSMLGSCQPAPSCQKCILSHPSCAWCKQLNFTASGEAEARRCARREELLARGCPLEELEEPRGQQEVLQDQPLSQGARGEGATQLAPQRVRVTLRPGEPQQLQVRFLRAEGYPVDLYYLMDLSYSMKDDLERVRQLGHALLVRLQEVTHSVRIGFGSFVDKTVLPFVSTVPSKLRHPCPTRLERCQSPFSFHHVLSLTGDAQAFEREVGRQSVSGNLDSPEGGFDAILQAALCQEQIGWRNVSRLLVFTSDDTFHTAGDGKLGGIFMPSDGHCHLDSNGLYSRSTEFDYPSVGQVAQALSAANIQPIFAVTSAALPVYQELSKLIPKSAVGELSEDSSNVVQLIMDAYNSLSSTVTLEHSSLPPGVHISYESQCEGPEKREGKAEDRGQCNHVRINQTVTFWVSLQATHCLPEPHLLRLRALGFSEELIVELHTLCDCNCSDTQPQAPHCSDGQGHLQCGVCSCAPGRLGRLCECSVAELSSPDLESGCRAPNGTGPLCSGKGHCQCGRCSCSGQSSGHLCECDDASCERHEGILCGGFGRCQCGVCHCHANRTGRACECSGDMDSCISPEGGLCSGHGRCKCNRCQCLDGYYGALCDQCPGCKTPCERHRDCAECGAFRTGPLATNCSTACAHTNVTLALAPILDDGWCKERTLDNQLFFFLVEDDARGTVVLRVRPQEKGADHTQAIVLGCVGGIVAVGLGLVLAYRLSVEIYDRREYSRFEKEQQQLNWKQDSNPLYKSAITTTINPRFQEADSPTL
The experiment in a line: Inhibition of binding of alpha-4-beta-7 integrin receptor expressed in human K562 cells to immobilized MAdCAM1. It is filed as cell-based.

A short description of data set [1]: Half life in rat at 3 mg/kg, iv. It is filed as ADME, organism-based. The settings on record: in vivo. The arrangement: dose 3 mg/kg, route intravenous. In a few lines: (§1)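 Rats were given 3 mg/kg iv or 30 mg/kg by oral gavage (oral vehicle 10% PEG 400 in PBS, pH 7.0-7.5). Heparinized blood was sampled after dosing and the plasma stored at -70 °C. Analysis was by LC-MS-MS with multiple reaction monitoring, using plasma calibration standards of 0.01-10 µM (LOQ 0.01 µM). For ester prodrugs, the parent acid was quantified. AUC was taken after oral dosing and t1/2 after iv dosing.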

Data set [2] can be described thus: AUC in rat at 30 mg/kg, po. It is filed as ADME, organism-based. Further details: dose 30 mg/kg, route oral. The note with it: plasma. The procedure, abridged:
as §1

Data set [3] in a line: Oral bioavailability in rat at 30 mg/kg, po and 3 mg/kg, iv. It counts as ADME, organism-based. The settings on record: in vivo. The procedure, abridged:
as §1

A short description of data set [4]: Clearance in rat at 3 mg/kg, iv. The note with it: in vivo. It is filed as ADME, organism-based. The arrangement: dose 3 mg/kg, route intravenous. In a few lines:
as §1

Data set [5] can be described thus: Volume of distribution in rat at 3 mg/kg, iv. It counts as ADME, organism-based. The arrangement: dose 3 mg/kg, route intravenous. The note with it: in vivo, read-out: Vdss. In a few lines: as §1
Another data set relates to Mus musculus. Kind of data set: Inhibition of DSS-induced colitis in mouse at 60 mg/kg, po after 7 days. It counts as functional. The settings on record: 168 h. In a few lines: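 Female Balb/c mice, 11-14 weeks old (n = 10/group), drank 5% DSS in tap water ad libitum for 7 days, freshly changed daily. Oral gavage at 60 mg/kg in 10% PEG 400 in D5W, or vehicle alone, began on the day of induction and continued twice daily for 7 days. Colons were then dissected. The macroscopic score combined colon shrinkage, stool consistency and colon damage.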

Data set [6] is described as follows: Inhibition of adhesion of human HL60 cell to TNF-alpha-stimulated HUVEC cells mediated by ELAM1. It is filed as functional, cell-based.
Data set [7] can be described thus: Inhibition of adhesion of human U937 cell to LPS-stimulated HUVEC cells mediated by ICAM1/VCAM1. It counts as functional, cell-based.
Data set [8] in a line: Inhibition of adhesion of human Ramos cell to TNF-alpha-stimulated HUVEC cells mediated by VCAM1. It is filed as functional, cell-based.

Sequence of Integrin alpha-4/beta-1 (P05556 whole entry, one chain of several): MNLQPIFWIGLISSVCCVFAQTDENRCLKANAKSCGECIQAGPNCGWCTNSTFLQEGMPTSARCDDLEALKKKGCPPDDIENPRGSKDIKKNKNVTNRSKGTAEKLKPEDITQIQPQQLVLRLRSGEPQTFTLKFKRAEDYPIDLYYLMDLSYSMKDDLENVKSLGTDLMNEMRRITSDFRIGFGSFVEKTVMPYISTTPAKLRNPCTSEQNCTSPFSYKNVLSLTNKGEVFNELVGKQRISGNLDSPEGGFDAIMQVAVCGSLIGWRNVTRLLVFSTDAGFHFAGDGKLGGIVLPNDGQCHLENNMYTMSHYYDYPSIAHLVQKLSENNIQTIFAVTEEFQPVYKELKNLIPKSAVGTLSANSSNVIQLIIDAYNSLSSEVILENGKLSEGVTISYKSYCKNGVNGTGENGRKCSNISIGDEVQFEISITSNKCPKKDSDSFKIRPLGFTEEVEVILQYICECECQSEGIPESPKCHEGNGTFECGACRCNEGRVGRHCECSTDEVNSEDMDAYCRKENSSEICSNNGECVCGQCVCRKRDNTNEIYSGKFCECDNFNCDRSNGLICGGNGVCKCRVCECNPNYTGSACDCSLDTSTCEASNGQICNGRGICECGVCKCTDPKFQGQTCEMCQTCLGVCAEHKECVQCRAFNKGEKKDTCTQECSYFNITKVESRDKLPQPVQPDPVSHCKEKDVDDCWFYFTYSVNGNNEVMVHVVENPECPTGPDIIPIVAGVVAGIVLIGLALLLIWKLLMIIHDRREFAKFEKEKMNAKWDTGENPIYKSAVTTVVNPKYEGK

On to `COc1cnn(C2CCCCC2)c(=O)c1-c1ccc(C[C@H](NC(=O)c2c(Cl)cccc2Cl)C(=O)O)cc1`, for which the IC50 on Integrin alpha-4/beta-1 is over 5000 nM; on Integrin alpha-4/beta-7, 330 nM.

Turning to `COC(=O)[C@H](Cc1ccc(-c2c(OC)cnn(C)c2=O)cc1)NC(=O)c1c(Cl)cccc1Cl`, in data set [1], the half-life is 42 min. The compound further registered an AUC in [2] of 1.7 µM·h. The compound also gave a bioavailability in data set [3] of 8%.

`COc1cnn(C)c(=O)c1-c1ccc(C[C@H](NC(=O)c2c(Cl)cccc2Cl)C(=O)OCCO)cc1`: the half-life in data set [1] is 60 min. The compound further had an AUC in data set [2] of 3.3 µM·h. This compound returned a bioavailability in data set [3] of 7%.

Consider `COc1cnn(C)c(=O)c1-c1ccc(C[C@H](NC(=O)N(C)CC(C)C)C(=O)O)cc1`, for which, in data set [4], the clearance turned out to be 7.8 mL/min/kg. The concentration for half-maximal inhibition (IC50) on Integrin alpha-4/beta-1 was found to be 1800 nM. The compound further gave a half-life in [1] of 54 min. For the same compound, in [2], the AUC was found to be 5.2 µM·h. In addition, the bioavailability in [3] was 3%. The Vd in [5] stood at 0.19 L/kg.

For `COc1cnn(Cc2ccccc2)c(=O)c1-c1ccc(C[C@H](NC(=O)c2c(Cl)cccc2Cl)C(=O)O)cc1`, the IC50 at Integrin alpha-4/beta-7 worked out at 100 nM.

The compound `CCOC(=O)[C@H](Cc1ccc(-c2c(OC)cnn(C)c2=O)cc1)NC(=O)c1c(Cl)cccc1Cl` gave an AUC in data set [2] of 2.3 µM·h. This compound also yielded a bioavailability in data set [3] of 4%.

At Integrin alpha-4/beta-1, `Cn1ncc(N2CCCC2)c(-c2ccc(C[C@H](NC(=O)c3c(Cl)cccc3Cl)C(=O)O)cc2)c1=O` showed an IC50 of 110 nM.

As for `COc1cnn(CCO)c(=O)c1-c1ccc(C[C@H](NC(=O)OC(C)(C)C)C(=O)OCCO)cc1`, in the data set on Mus musculus, the inhibition in vivo at 60 mg/kg was 54%. In data set [1], this compound showed a half-life of 66 min. In addition, the AUC in data set [2] was 51 µM·h. The same compound gave a bioavailability in data set [3] of 31%.

Compound `COc1cnn(CCO)c(=O)c1-c1ccc(C[C@H](NC(=O)OC(C)(C)C)C(=O)O)cc1` displayed a clearance in data set [4] of 6 mL/min/kg. Besides, the figures for the IC50 at Integrin alpha-4/beta-1 and on Integrin alpha-4/beta-7 were over 5000 nM and 110 nM, respectively. In data set [1], this compound gave a half-life of 12 min. This compound returned an AUC in data set [2] of 1.6 µM·h. Further, in [3], the bioavailability is 1%. In [5], the Vd amounted to 0.11 L/kg.

The compound `Cn1ncc(O)c(-c2ccc(C[C@H](NC(=O)c3c(Cl)cccc3Cl)C(=O)O)cc2)c1=O` showed an IC50 at Integrin alpha-4/beta-7 of 49 nM.

`COc1cnn(C)c(=O)c1-c1ccc(C[C@H](NC(=O)N(C)CC(C)C)C(=O)OCCO)cc1` gave a half-life in data set [1] of 24 min. Further, the AUC in data set [2] was determined as 47 µM·h. This compound also yielded a bioavailability in data set [3] of 14%.

As to `COc1cnn(C)c(=O)c1-c1ccc(C[C@H](NC(=O)N(C)C)C(=O)O)cc1`, the IC50 was over 5000 nM at Integrin alpha-4/beta-1 and 1500 nM at Integrin alpha-4/beta-7.

On Integrin alpha-4/beta-1, `COc1cnn(C)c(=O)c1-c1ccc(C[C@H](NC(=O)OC(C)(C)C)C(=O)O)cc1` yielded an IC50 of over 5000 nM.

For `COc1cnn(CCO)c(=O)c1-c1ccc(C[C@H](NC(=O)c2c(Cl)cccc2Cl)C(=O)O)cc1`, the IC50 at Integrin alpha-4/beta-1 worked out at 130 nM.

At Integrin alpha-4/beta-1, `COC(=O)N[C@@H](Cc1ccc(-c2c(OC)cnn(C)c2=O)cc1)C(=O)O` showed an IC50 of over 5000 nM.

`Cn1ncc(OCCN2CCOCC2)c(-c2ccc(C[C@H](NC(=O)c3c(Cl)cccc3Cl)C(=O)O)cc2)c1=O`: the IC50 at Integrin alpha-4/beta-1 was found to be 66 nM.

Compound `CCCN(C(=O)N[C@@H](Cc1ccc(-c2c(OC)cnn(C)c2=O)cc1)C(=O)O)c1ccccc1` came in with an IC50 at Integrin alpha-4/beta-1 of over 5000 nM.

Regarding `CCOc1cnn(C)c(=O)c1-c1ccc(C[C@H](NC(=O)c2c(Cl)cccc2Cl)C(=O)O)cc1`, the IC50 at Integrin alpha-4/beta-1 was 170 nM; on Integrin alpha-4/beta-7 it was 2 nM.

Take `Cn1ncc(OC(F)F)c(-c2ccc(C[C@H](NC(=O)c3c(Cl)cccc3Cl)C(=O)O)cc2)c1=O`: the IC50 amounted to 280 nM on Integrin alpha-4/beta-1 and 8 nM on Integrin alpha-4/beta-7.

For the compound `COc1cnn(C)c(=O)c1-c1ccc(C[C@H](NC(=O)c2c(Cl)cccc2Cl)C(=O)O)cc1`, in data set [4], the clearance came to 22 mL/min/kg. In addition, the IC50 in [6] is under 5 nM; in data set [7], 14 nM; in [8], 43 nM. For the same compound, the half-life in data set [1] is 12 min. Further, the AUC in data set [2] came to 0.5 µM·h. Also, the bioavailability in data set [3] stood at 1%. Further, the Vd in data set [5] was 0.4 L/kg.

On Integrin alpha-4/beta-1, `Cn1ncc(OC2CCCCC2)c(-c2ccc(C[C@H](NC(=O)c3c(Cl)cccc3Cl)C(=O)O)cc2)c1=O` gave an IC50 of 150 nM.

Regarding `COc1cnnc(O)c1-c1ccc(C[C@H](NC(=O)c2c(Cl)cccc2Cl)C(=O)O)cc1`, the IC50 on Integrin alpha-4/beta-1 is 1000 nM.
